Data set [1] has as its target T1, h3β-HSD2 (Homo sapiens, UniProt P26439).
T1 sequence (P26439 1-372): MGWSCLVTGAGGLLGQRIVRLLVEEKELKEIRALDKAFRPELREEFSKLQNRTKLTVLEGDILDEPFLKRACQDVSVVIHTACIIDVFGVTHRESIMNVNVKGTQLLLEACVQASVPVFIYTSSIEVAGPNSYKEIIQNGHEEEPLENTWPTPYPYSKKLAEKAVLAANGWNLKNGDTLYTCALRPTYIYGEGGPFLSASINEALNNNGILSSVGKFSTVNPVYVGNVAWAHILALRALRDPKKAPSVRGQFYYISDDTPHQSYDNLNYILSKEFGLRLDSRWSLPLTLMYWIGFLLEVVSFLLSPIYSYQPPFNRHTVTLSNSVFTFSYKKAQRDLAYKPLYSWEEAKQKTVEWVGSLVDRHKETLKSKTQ
As to the kind of experiment: h3β-HSD2 activity, conversion of P5 to P4 in KGN cell homogenate. The settings on record: for Residual h3β-HSD2 activity: 100 µM chemical, relative to DMSO control; for IC50: IC50, human 3β-HSD2, KGN cell homogenate, 0.2 µM P5, 0.2 mM NAD+, 30 min; for Mode action: human 3β-HSD2, vs. P5, mixed model and Lineweaver-Burk plot. The class given is biochemical.

The target of data set [2] is T2, r3β-HSD1 (Rattus norvegicus, UniProt P22071).
T2 sequence (P22071 1-373): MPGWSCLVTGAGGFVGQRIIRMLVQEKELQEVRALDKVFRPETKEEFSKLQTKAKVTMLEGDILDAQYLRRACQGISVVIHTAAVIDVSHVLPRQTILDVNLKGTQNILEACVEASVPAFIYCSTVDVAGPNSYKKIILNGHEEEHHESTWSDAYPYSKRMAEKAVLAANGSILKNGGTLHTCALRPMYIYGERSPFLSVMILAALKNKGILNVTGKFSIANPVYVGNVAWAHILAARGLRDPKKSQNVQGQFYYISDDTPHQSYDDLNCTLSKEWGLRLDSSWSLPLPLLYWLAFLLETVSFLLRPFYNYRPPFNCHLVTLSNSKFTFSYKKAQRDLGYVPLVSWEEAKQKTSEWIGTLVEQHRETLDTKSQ
The experiment in a line: r3β-HSD1 activity, conversion of P5 to P4 in rat testicular microsome. The class given is biochemical. The settings on record: for Residual r3β-HSD1 activity: 100 µM chemical, relative to DMSO control; for IC50: IC50, rat 3β-HSD1, testicular microsome, 0.2 µM P5, 0.2 mM NAD+, 30 min; for increase of inhibitory effect relative to CUR: r3β-HSD1; for Mode action: rat 3β-HSD1, vs. P5, mixed model and Lineweaver-Burk plot. The procedure, abridged: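 Testes came from 90-day male Sprague-Dawley rats. Microsomes were isolated from homogenate in 0.25 M sucrose PBS (pH 7.2) by spins at 700, 14,500 and twice 105,000 ×g. Reactions used 5 µg microsomal protein, 0.2 µM P5 and 0.2 mM NAD+ in PBS for 30 min. […] P4 by HPLC-MS/MS with T-d5 internal standard; n = 4.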

The test system of data set [3] is human KGN cells. The experiment in a line: P4 output in human KGN cells under basal and FSK-stimulated conditions. In kind it is cell-based. The settings on record: basal condition, 24 h. The procedure, abridged:
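KGN human granulosa-like cells grown in DMEM/F12 with 10% FBS and 1% antibiotics at 37 °C, 5% CO2. Seeded at 1 × 10^6 cells/well and treated for 24 h with 0, 10, 20 or 40 µM test compound, either without forskolin (basal) or with 10 µM forskolin. P4 in the medium was quantified by HPLC-MS/MS. n = 4; one-way ANOVA with Dunnett's test vs control.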

The conditions of data set [4]: cited from earlier work.
The conditions of data set [5]: ref GuideChem; cited from earlier work.
The subject of data set [6] is human 11β-HSD1. The settings on record: cited from earlier work.
Data set [7] deals with human 11β-HSD2. The settings on record: cited from earlier work.
Data set [8] concerns human 17β-HSD3. The settings on record: cited from earlier work.

Results on six molecules are retold here after article PMC10187107 (Journal of Enzyme Inhibition and Medicinal Chemistry, 2023).

Several values for one entry are separate records, joined by “and”; a condition that tells them apart may be missing. Identical values can stand only once. Where only a bound is given, the exact number is not on record here.

As a reminder, the Ki is a dissociation constant, usually derived from enzyme kinetics or from competition with a known ligand. Read a low Ki as higher affinity. The IC50 is the concentration that inhibits the measured activity by half. Turning to `O=C(/C=C/c1ccc(O)cc1)CC(=O)/C=C/c1ccc(O)cc1` [BDMC, bisdemethoxycurcumin], in data set [1], the Ki stood at 1.12 µM, the “Residual h3β-HSD2 activity” value is reported as < 25 % of the control, inhibition was half-maximal at 1.68 ± 0.39 µM (IC50) and the Mode action entry was “Competitive”. Also, in data set [2], the Ki is 1.56 µM, the “Residual r3β-HSD1 activity” value is reported as < 20 % of the control, the IC50 was determined as 1.22 ± 0.31 µM and the “increase of inhibitory effect relative to CUR” value was determined as 2 fold. Besides, the Mode action entry in data set [2] is reported as “Mixed”. Further, in data set [3], the “lowest concentration that markedly decreased basal P4 output” value worked out at 10 µM. In addition, the half-lives in data set [4] is 2 to 4 h.
By LogP is commonly meant a log measure of how a compound divides between an organic and an aqueous phase. Turning to `COc1cc(/C=C/C(=O)CC(=O)/C=C/c2ccc(O)c(OC)c2)ccc1O` [CUR, curcumin], in data set [1], the “Residual h3β-HSD2 activity” value is on record as < 25 % of the control and the Mode action entry is listed as “Mixed”. In data set [2], affinity was put at a Ki of 4.21 µM, the “Residual r3β-HSD1 activity” value was < 20 % of the control, the IC50 was found to be 4.06 ± 1.1 µM and the Mode action entry is recorded as “Mixed”. Moreover, in data set [2] (r3β-HSD1 vs h3β-HSD2), the “higher potency to inhibit r3β-HSD1 than h3β-HSD2” value is listed as “about 3 fold”. The “lowest concentration that markedly decreased basal P4 output” value in data set [3] is on record as 20 µM. In addition, the LogP in data set [5] is on record as 3.37. Besides, in data set [6], the IC50 is ~10 µM and 10 to 15 µM. The half-maximal inhibitory concentration (IC50) in data set [7] was ~14.5 µM and 10 to 15 µM. For the same molecule, the IC50 in data set [8] is ~67.3 µM and > 50 µM. The “clearance from the body” value in data set [4] is listed as “rapid clearance”.
On to `COc1cc(/C=C/C(O)=C/C(=O)/C=C/c2ccc(O)cc2)ccc1O` [DMC, demethoxycurcumin], for which, in data set [1], the Ki came to 3.85 µM, the “Residual h3β-HSD2 activity” value is given as < 25 % of the control, the half-inhibitory concentration (IC50) stood at 3.27 ± 0.38 µM and the Mode action result is given as “Mixed”. For the same molecule, in data set [2], the inhibitory constant (Ki) is 2.18 µM, the “Residual r3β-HSD1 activity” value is < 20 % of the control, half-maximal inhibition (IC50) was put at 2.15 ± 0.27 µM and the “increase of inhibitory effect relative to CUR” value stood at 1 fold. Besides, the Mode action result in data set [2] was “Mixed”. The “lowest concentration that markedly decreased basal P4 output” value in data set [3] was 10 µM. Besides, in data set [4], the half-lives was 2 to 4 h.
`COc1cc(CCC(O)CC(O)CCc2ccc(O)c(OC)c2)ccc1O` (stereo not shown) [OHC, octahydrocurcumin]: the “Residual h3β-HSD2 activity” value in data set [1] is on record as ≥ 50 % of the control.
In general, Km refers to the substrate concentration at which the rate is half of its maximum. With `CC(=O)[C@H]1CC[C@H]2[C@@H]3CC=C4C[C@@H](O)CC[C@]4(C)[C@H]3CC[C@]12C` [P5, pregnenolone], the Km was 3.08 ± 0.81 µM in data set [1] (read-out: apparent Km, substrate P5, h3β-HSD2, Michaelis-Menten kinetics) and 0.32 ± 0.1 µM in data set [2] (read-out: apparent Km, substrate P5, r3β-HSD1, Michaelis-Menten kinetics).
For the molecule `COc1cc(CCC(=O)CC(=O)CCc2ccc(O)c(OC)c2)ccc1O` [THC, tetrahydrocurcumin], in data set [1], the “Residual h3β-HSD2 activity” value is on record as ≥ 50 % of the control and the IC50 was 109 ± 19.2 µM. Moreover, in data set [2], the “Residual r3β-HSD1 activity” value was “around 50 % of the control” and inhibition was half-maximal at 103 ± 11.6 µM (IC50). In addition, in data set [5], the log partition coefficient (LogP) was 3.691.
